Reference: ChEMBL document CHEMBL4765234 (J Med Chem, 2016)
Values after ≈ are worked out from the molar mass of the structure shown. Active and inactive are the calls of the source. The calls are words filed in the database; no cut-off is given here.

Columns and labels:
[1] = molecular target: Free fatty acid receptor 1 (Mus musculus, UniProt Q76JU9); assay: Agonist activity at Prolink-tagged mouse GPR40 fused with EA-tagged beta-arrestin expressed in human U2OS cells assessed as induction of beta-arrestin recruitment measured after 90 mins by beta-galactosidase based PathHunter assay; format: cell-based
Sequence of Free fatty acid receptor 1 (Mus musculus, UniProt Q76JU9) (Q76JU9 whole entry, the tested form may be a part): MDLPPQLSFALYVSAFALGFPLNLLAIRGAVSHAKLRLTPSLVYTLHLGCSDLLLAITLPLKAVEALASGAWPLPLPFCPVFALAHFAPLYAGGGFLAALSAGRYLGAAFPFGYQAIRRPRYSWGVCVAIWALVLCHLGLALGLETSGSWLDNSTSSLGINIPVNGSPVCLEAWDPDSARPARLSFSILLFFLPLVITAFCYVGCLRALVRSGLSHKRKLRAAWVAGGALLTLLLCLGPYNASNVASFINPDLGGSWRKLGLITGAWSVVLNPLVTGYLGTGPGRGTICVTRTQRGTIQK
Summary of the method: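 PathHunter β-gal complementation. Cells were incubated overnight at 5000/well in medium with 1% heat-inactivated FBS. Compound was added as a 20-point 2-fold series from a top final of 100 μM (1% DMSO) for 90 min at 37 °C, followed by detection reagents and chemiluminescence read after 1 h at rt.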

[2] = Protein binding in plasma (unknown origin) by equilibrium dialysis method; format: ADME, cell-free; details: human, read-out: PPB
Summary of the method: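 Plasma protein binding measured by equilibrium dialysis.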

[3] = molecular target: T1, Peroxisome proliferator-activated receptor alpha (Homo sapiens) (UniProt Q07869); assay: Displacement of [3H]-[…] from PPARalpha (unknown origin) expressed in baculovirus infected Sf9 insect cells upto 30 uM measured after 10 hrs by microbeta scintillation counting analysis; details: dose microM <=30, time 10.0 hrs
T1 sequence (whole entry): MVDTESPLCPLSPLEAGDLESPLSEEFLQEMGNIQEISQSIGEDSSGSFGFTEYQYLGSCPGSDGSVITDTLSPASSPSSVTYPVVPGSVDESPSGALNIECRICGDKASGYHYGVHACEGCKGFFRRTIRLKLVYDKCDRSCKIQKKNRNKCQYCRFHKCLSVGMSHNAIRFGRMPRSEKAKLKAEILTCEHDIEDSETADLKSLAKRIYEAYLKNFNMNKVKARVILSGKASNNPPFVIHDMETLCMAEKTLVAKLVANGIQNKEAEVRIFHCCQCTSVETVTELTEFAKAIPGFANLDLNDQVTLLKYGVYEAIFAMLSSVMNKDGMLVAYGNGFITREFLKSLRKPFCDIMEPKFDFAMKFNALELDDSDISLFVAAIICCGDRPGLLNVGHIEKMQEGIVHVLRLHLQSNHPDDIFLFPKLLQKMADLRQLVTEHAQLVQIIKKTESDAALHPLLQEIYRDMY
Summary of the method: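 Scintillation proximity assay. Sf9 lysates with baculovirus-expressed PPARα (0.3 μg), PPARδ (0.5 μg) or PPARγ (1.25 μg), each with RXRα, were bound via biotinylated DR2 oligo (0.126 nM) to streptavidin yttrium silicate beads. Buffer was HEPES pH 7.8 with KCl, MgCl2, DTT, CHAPS, 14% glycerol and salmon sperm DNA. A 3H reference agonist ligand was used, with 11 compound concentrations, for 10 h. Nonspecific binding was defined with 10000 nM unlabeled reference. Ki was derived from IC50.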

[4] = Dissociation constant, pKa2 of compound by potentiometric method; format: physicochemical
Summary of the method: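 pKa values measured potentiometrically.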

Mus musculus [5] = assay: Hypoglycemic activity in Balb/c mouse assessed as effective dose causing reduction in blood glucose level administered orally 60 mins prior to glucose challenge measured for 60 mins by IPGTT; format: functional; details: po, 1 h
[6] = molecular target: T2, Free fatty acid receptor 1 (Homo sapiens, UniProt O14842); assay: Agonist activity at human recombinant full length GPR40 overexpressed in human HEK293 cells assessed as increase in intracellular calcium level measured over 3 mins by calcium 4 dye based FLIPR assay relative to 100 uM linoleic acid; format: functional, cell-based; details: filed as agonist
T2 sequence (O14842 whole entry): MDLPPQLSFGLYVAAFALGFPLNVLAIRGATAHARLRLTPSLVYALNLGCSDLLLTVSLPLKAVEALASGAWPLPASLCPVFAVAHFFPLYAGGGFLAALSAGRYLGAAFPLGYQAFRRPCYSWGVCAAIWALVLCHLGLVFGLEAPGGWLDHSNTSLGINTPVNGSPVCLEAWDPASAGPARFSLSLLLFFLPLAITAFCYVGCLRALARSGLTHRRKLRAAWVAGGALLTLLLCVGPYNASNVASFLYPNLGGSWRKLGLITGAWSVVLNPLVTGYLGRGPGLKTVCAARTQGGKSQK
Summary of the method: (§1)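 HEK293 cells overexpressing hGPR40 (25K/well) were cultured overnight in DMEM/F12 with 0.2% FBS and geneticin. Compound was tested at 40 μM–0.1 nM final (20-point, 1% DMSO), and FLIPR fluorescence was read over 3 min.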

[7] = molecular target: T2, Free fatty acid receptor 1; assay: Agonist activity at human recombinant full length GPR40 overexpressed in human HEK293 cells assessed as increase in intracellular calcium level measured over 3 mins by calcium 4 dye based FLIPR assay; format: functional, cell-based; summary of the method: as §1
[8] = molecular target: T2, Free fatty acid receptor 1; assay: Agonist activity at human recombinant full length GPR40 overexpressed in human HEK293 cells assessed as increase in inositol phosphate accumulation in presence of terbium cryptate-labeled anti IP1/d2-labelled IP1 measured after 120 mins by HTRF assay relative to AMG837; format: functional, cell-based; details: filed as agonist
Summary of the method: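 HEK293 hGPR40 cells (20K/well) were cultured overnight, washed, and held in IP1 stimulation buffer. IP-1 was measured by competitive HTRF immunoassay with terbium cryptate anti-IP1 mAb and d2-labelled IP1.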

Rattus norvegicus [9] = assay: Hypoglycemic activity in Zucker fatty diabetes mellitus rat model assessed as reduction in blood glucose level administered orally for 21 days and measured at 10 to 60 mins post glucose challenge on day 1 by OGTT; format: functional, organism-based; details: dose 0.03-1 mg/kg, time 21.0 day
[10] = molecular target: RXR alpha/PPAR gamma (Homo sapiens) (UniProt P37231+P19793); assay: Agonist activity at human CMV-fused PPARgamma […]/RXRalpha (unknown origin) expressed in African green monkey CV1 cells transfected with luciferase plasmid assessed as maximum efficacy measured after 24 hrs by luciferase reporter gene assay relative to control; format: cell-based; details: CV-1
Summary of the method: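 CV1 cells were transfected, in DMEM with 5% charcoal-stripped FBS, with CMV-driven full PPARγ and RXRα plus a 2×PPRE TK-promoter luciferase reporter. After overnight growth, cells were replated at 15000/well for 4 h, then treated with 0.17 nM–10 μM in half-log dilutions for 24 h. Lysate luminescence was expressed as % of the maximum from 10 μM reference PPARγ agonist and fit to a 4-parameter logistic.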

[11] = Solubility of the compound in 0.01 N HCl; format: physicochemical
Rattus norvegicus [12] = assay: Hypoglycemic activity in Zucker fatty diabetes mellitus rat model assessed as increase in insulin levels in plasma at 0.03 to 1 mg/kg, po administered for 21 days and measured at 10 to 60 mins post glucose challenge on day 21 by OGTT; format: functional, organism-based; details: dose 0.03-1 mg/kg, time 21.0 day
Mus musculus [13] = assay: Hypoglycemic activity in Balb/c mouse assessed as reduction in blood glucose level at 0.03 to 3 mg/kg, po administered 60 mins prior to glucose challenge and measured at 7 to 60 mins by IPGTT; format: functional, organism-based; details: dose 0.03-3 mg/kg
[14] = Clearance in mouse hepatocytes by LC-MS/MS analysis; format: ADME, cell-based, Hepatocyte
Rattus norvegicus [15] = assay: Hypoglycemic activity in Zucker fatty diabetes mellitus rat model assessed as increase in insulin levels in plasma at 0.03 to 1 mg/kg, po administered for 21 days and measured at 10 to 60 mins post glucose challenge on day 1 by OGTT; format: functional, organism-based; details: dose 0.03-1 mg/kg, time 21.0 day
[16] = Solubility of the compound in FaSSIF; format: physicochemical
[17] = molecular target: T3, Peroxisome proliferator-activated receptor alpha (Homo sapiens, UniProt Q07869); assay: Agonist activity at human Gal4-fused PPARalpha LBD expressed in African green monkey CV1 cells cotransfected with pRL-SV40 plasmid measured after 24 hrs by luciferase reporter gene assay; format: cell-based, CV-1
T3 sequence (Q07869 whole entry): T1 sequence (whole entry)
Summary of the method: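 CV1 African green monkey kidney cells were cotransfected, in DMEM with 5% charcoal-stripped FBS, with two plasmids: an SV40-driven Gal4 DBD–PPARα or PPARδ LBD hybrid, and a 5×Gal4-element firefly luciferase reporter. Cells were replated at 15000/well for 4 h, then exposed to 0.17 nM–10 μM in half-log steps for 24 h. Luciferase was read, normalized to maximum from 10 μM reference agonist, and fit by a 4-parameter model.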

[18] = Drug metabolism in mouse hepatocytes assessed as glucuronidation by LC-MS/MS analysis; format: ADME, cell-based, Hepatocyte
[19] = Drug metabolism in dog hepatocytes assessed as glucuronidation by LC-MS/MS analysis; format: ADME, cell-based, Canis lupus familiaris, Hepatocyte
[20] = Clearance in human liver microsomes by LC-MS/MS analysis; format: ADME, Microsome

| SMILES | EC50 [1] [nM] | fraction unbound [2] | Activity [3] | pKa [4] | ED90 (Mus musculus [5]) [mg/kg] | Emax [6] [%] | EC50 [7] [nM] | Emax [8] [%] | Activity (Rattus norvegicus [9]) | Emax [10] [%] | solubility [11] [µg/mL] | Activity (Rattus norvegicus [12]) | Activity (Mus musculus [13]) | CLH [14] [h⁻¹] | Activity (Rattus norvegicus [15]) | solubility [16] [µg/mL] | EC50 [17] [nM] | Drug metabolism [18] | Drug metabolism [19] | CLH [20] [h⁻¹] | also measured |
| --- | --- | --- | --- | --- | --- | --- | --- | --- | --- | --- | --- | --- | --- | --- | --- | --- | --- | --- | --- | --- | --- |
| CC#C[C@@H](CC(=O)O)c1ccc(OCc2ccc(CN3CCC4(CC3)CN(C)c3ccccc34)cc2)cc1 | 3.3 | < 0.01 | inactive | 8.3 | 11.7 | 47 | 55 | 268 |  |  |  |  |  |  |  |  |  |  |  |  |  |
| CC#C[C@@H](CC(=O)O)c1ccc(OCc2ccc(CN3CCC4(CCc5ccccc54)CC3)s2)cc1 | 1.2 | < 0.01 | inactive | 7.9 | 5.6 | 50 | 8 | 132 | Dose-dependent effect | 15 | 55 (≈ 110 µM) | Active | Active | 0.1 | Active | 6 (≈ 12 µM) | > 10000 | Metabolite_Detected | Metabolite_Detected | 0.109 |  |
| CC#C[C@@H](CC(=O)O)c1ccc(OCc2ccc(CN3CCC4(C=Cc5ccccc54)CC3)s2)cc1 | 0.46 | < 0.01 | inactive | 7.4 | 3.67 | 50 | 12 | 145 |  |  |  |  |  |  |  |  |  |  | Metabolite_Detected |  |  |
| CC#C[C@@H](CC(=O)O)c1ccc(OCc2ccc(CN3CCC4(C=Cc5ccccc54)CC3)cc2)cc1 [LY2881835] |  | < 0.01 | inactive | 8.1 | 0.58 | 62 |  | 162 | Dose-dependent effect | 7 | 13 (≈ 26.4 µM) | Active | Active | 0.09 | Active | 7 (≈ 14.2 µM) | > 10000 | Metabolite_Detected | Metabolite_Detected | 0.033 | EC50 ([1]; u2os): 0.85 nM |
| O=C(O)C[C@@H](c1ccc(OCc2ccc3nc(-c4ccccc4)nn3c2)cc1)c1ccon1 | 3800 | < 0.01 | inactive |  | > 100 | 54 | 14 | 124 |  |  |  |  |  |  |  |  |  |  |  |  |  |
| CC#C[C@@H](CC(=O)O)c1ccc(OCc2ccc(CN3CCCc4cccc(OC)c43)s2)cc1 | 1 | < 0.01 |  | 6 | 5 |  |  |  | Dose-dependent effect | 8 | 46 (≈ 96.7 µM) | Active | Active | < 0.05 | Active | 35 (≈ 73.6 µM) | > 10000 | Metabolite_Detected | Metabolite_Detected | 0.0048 |  |
| O=C(O)CCc1ccc(OCc2ccc(CN3CCC4(C=Cc5ccccc54)CC3)cc2)cc1F | 32 | < 0.01 | inactive | 7.7 | > 100 | 80 | 180 | 282 |  |  |  |  |  |  |  |  |  |  |  |  |  |
| CC#C[C@@H](CC(=O)O)c1ccc(OCc2ccc(CN3CCC4(CCc5ccccc54)CC3)cc2)cc1 | 0.88 | < 0.01 | inactive | 8.6 | 22 | 46 | 19 | 249 |  |  |  |  |  |  |  |  |  |  |  |  |  |
